# According to ChEMBL document CHEMBL5104176 (J Med Chem, 2022):
# Calls of active or inactive are those of the source. No cut-off for these calls is given here.
# Experiments:
# D(2) dopamine receptor = D(2) dopamine receptor (Homo sapiens, UniProt P14416); experiment: Displacement of [3H]N-methylspiperone from human D2L receptor expressed in HEK293T cell membrane incubated for 1 hr by MicroBeta scintillation counting method; format: cell membranes
# Summary of the method: (§1)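 Membranes from stably transfected HEK293 cells (hD2L, hD3 or hD4.4), 20 μg (D2, D3) or 30 μg (D4) protein/well. Incubated 1 h at room temperature in EBSS binding buffer, pH 7.4, with 0.4 nM [3H]N-methylspiperone and 10 half-log dilutions in triplicate. 10 μM (+)-butaclamol defines nonspecific binding. GF filtration, scintillation counting.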
# [1] = target: T1, D(4) dopamine receptor (Homo sapiens) (UniProt P21917); experiment: Agonist activity at D4R (unknown origin) expressed in human HEK293T cells assessed as beta arrestin-2 recruitment measured after 2.5 mins by BRET assay relative to control; format: functional, cell-based
# T1 sequence (whole entry): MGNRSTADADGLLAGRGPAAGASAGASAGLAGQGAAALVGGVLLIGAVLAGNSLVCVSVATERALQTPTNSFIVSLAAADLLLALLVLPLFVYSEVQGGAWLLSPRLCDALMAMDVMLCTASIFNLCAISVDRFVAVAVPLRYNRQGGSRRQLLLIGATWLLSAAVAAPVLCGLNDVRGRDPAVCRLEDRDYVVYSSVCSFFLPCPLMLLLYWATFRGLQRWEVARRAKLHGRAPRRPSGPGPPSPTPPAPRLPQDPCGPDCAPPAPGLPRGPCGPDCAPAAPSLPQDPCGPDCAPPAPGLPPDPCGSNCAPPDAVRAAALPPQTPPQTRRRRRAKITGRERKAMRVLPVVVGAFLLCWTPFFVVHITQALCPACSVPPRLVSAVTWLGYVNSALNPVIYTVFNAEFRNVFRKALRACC
# Summary of the method: (§2)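 Transiently transfected HEK293T cells (15 μg plasmid cDNA, polyethyleneimine, 6 h, assayed after 48 h). Gαi1 or GαoA fused to RLuc8 and Gγ2 to mVenus for G protein activation; D4 receptor fused to RLuc8 and β-arrestin to mVenus for recruitment. About 2×10^5 cells/well in PBS with 0.1% glucose and 200 μM Na bisulfite. Coelenterazine H 5 μM. Read 530/485 nm; RLuc8-only background subtracted.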
# [2] = Selectivity ratio of Ki for displacement of [3H]N-methylspiperone from human D3R expressed in HEK293T cell membrane to Ki for displacement of [3H]N-methylspiperone from human D4.4 receptor expressed in HEK293T cell membrane
# D(3) dopamine receptor = D(3) dopamine receptor (Homo sapiens, UniProt P35462); experiment: Displacement of [3H]N-methylspiperone from human D3R receptor expressed in HEK293T cell membrane incubated for 1 hr by MicroBeta scintillation counting method; format: cell membranes
# Chain of D(3) dopamine receptor (P35462 whole entry): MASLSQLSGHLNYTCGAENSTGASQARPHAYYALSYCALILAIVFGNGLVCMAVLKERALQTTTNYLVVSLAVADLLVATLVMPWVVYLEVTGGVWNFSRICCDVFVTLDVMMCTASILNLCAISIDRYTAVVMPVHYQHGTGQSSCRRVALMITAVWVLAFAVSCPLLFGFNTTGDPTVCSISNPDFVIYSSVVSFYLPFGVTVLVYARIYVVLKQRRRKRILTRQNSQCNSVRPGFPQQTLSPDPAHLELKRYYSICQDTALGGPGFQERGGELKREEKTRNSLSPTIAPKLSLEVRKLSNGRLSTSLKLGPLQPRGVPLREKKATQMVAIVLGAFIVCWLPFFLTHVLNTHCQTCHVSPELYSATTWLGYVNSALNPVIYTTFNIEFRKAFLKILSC
# Summary of the method: as §1, with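 “counting. Ki by Cheng–Prusoff from ≥3 experiments; selectivity is the Ki ratio.” for “counting.”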
# [3] = target: T1, D(4) dopamine receptor (Homo sapiens); experiment: Agonist activity at D4R (unknown origin) expressed in human HEK293T cells assessed as Gi protein activation measured after 2.5 mins by BRET assay relative to control; format: functional, cell-based; summary of the method: as §2
# D(4) dopamine receptor [4] = target: T2, D(4) dopamine receptor (Homo sapiens, UniProt P21917); experiment: Agonist activity at D4R (unknown origin) expressed in human HEK293T cells assessed as beta arrestin-2 recruitment measured after 2.5 mins by BRET assay; format: functional, cell-based
# T2 sequence (P21917 whole entry): T1 sequence (whole entry)
# Summary of the method: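 HEK293T cells transiently co-transfected with D4 receptor–RLuc8 and β-arrestin–mVenus using PEI, then harvested after 48 h. Cells were resuspended in PBS with 0.1% glucose and 200 μM Na bisulfite, at about 2×10^5 cells/well. Coelenterazine H (5 μM) was added, and ligands 2 min later. Emission was read at 485 and 530 nm 2.5 min after ligand. Net BRET was taken after subtracting the RLuc8-alone background; dose–response curves were fitted.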
# D(4) dopamine receptor [5] = target: T2, D(4) dopamine receptor; experiment: Antagonist activity at D4R (unknown origin) expressed in human HEK293T cells assessed as inhibition of dopamine-induced beta arrestin-2 recruitment pretreated for 10 mins followed by dopamine addition and measured after 2.5 mins by BRET assay; format: functional, cell-based
# D(4) dopamine receptor [6] = target: T2, D(4) dopamine receptor; experiment: Displacement of [3H]N-methylspiperone from human D4.4 receptor expressed in HEK293T cell membrane incubated for 1 hr by MicroBeta scintillation counting method; format: cell membranes
# D(4) dopamine receptor [7] = target: T2, D(4) dopamine receptor; experiment: Antagonist activity at D4R (unknown origin) expressed in human HEK293T cells assessed as inhibition of dopamine-induced Gi protein activation pretreated for 10 mins followed by dopamine addition and measured after 2.5 mins by BRET assay; format: functional, cell-based
# [8] = target: T1, D(4) dopamine receptor (Homo sapiens); experiment: Agonist activity at D4R (unknown origin) expressed in human HEK293T cells assessed as G0 protein activation measured after 2.5 mins by BRET assay relative to control; format: functional, cell-based; summary of the method: as §2
# D(4) dopamine receptor [9] = target: T2, D(4) dopamine receptor; experiment: Antagonist activity at D4R (unknown origin) expressed in human HEK293T cells assessed as inhibition of dopamine-induced G0 protein activation pretreated for 10 mins followed by dopamine addition and measured after 2.5 mins by BRET assay; format: functional, cell-based
# [10] = Selectivity ratio of Ki for displacement of [3H]N-methylspiperone from human D2L receptor expressed in HEK293T cell membrane to Ki for displacement of [3H]N-methylspiperone from human D4.4 receptor expressed in HEK293T cell membrane
# T98G [11] = experiment: Cytotoxicity against human T98G cells assessed as reduction in cell viability at 5 to 50 uM incubated for 24 hrs by MTS assay; format: functional, cell-based; details: dose 5-50 µM
# Summary of the method: (§3)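 Cells seeded at 5,000/well and grown to 80% confluence: T98 and U251 in EMEM with 10% serum; GSC#83 as spheres in serum-free DMEM/F12 with EGF and bFGF. Treated 24 h at 5–50 μM in DMSO, with a DMSO vehicle control. MTS reagent added and formazan absorbance read at 490 nm. n = 6; two-way ANOVA.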
# D(4) dopamine receptor [12] = target: T2, D(4) dopamine receptor; experiment: Displacement of [3H]7-OH-DPAT from human D4.4 receptor expressed in HEK293T cell membrane incubated for 1.5 hrs by MicroBeta scintillation counting method; format: cell membranes
# Summary of the method: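 Fresh membranes from HEK293 cells stably expressing hD4.4 (about 50–60 μg protein/well) in 50 mM Tris, 10 mM MgCl2, 1 mM EDTA, pH 7.4. Radioligand was 3 nM final; incubation 1.5 h at room temperature. Nonspecific binding was set with 10 μM (+)-butaclamol; DMSO was 3% final. Ten half-log dilutions were run in triplicate, then filtered. Ki came from IC50 by Cheng–Prusoff, from at least three independent experiments.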
# U-251 [13] = experiment: Cytotoxicity against human U-251 cells assessed as reduction in cell viability at 5 to 50 uM incubated for 24 hrs by MTS assay; format: functional, cell-based; details: dose 5-50 µM; summary of the method: as §3
# GSC#83 [14] = experiment: Cytotoxicity against human GSC#83 cells assessed as reduction in cell viability at 10 uM incubated for 24 hrs by MTS assay; format: functional, cell-based; summary of the method: as §3
# U-251 [15] = experiment: Cytotoxicity against human U-251 cells assessed as reduction in cell viability at 10 uM incubated for 24 hrs by MTS assay; format: functional, cell-based; summary of the method: as §3
# T98G [16] = experiment: Cytotoxicity against human T98G cells assessed as reduction in cell viability at 10 uM incubated for 24 hrs by MTS assay; format: functional, cell-based; summary of the method: as §3
# GSC#83 [17] = experiment: Cytotoxicity against human GSC#83 cells assessed as reduction in cell viability at 5 to 50 uM incubated for 24 hrs by MTS assay; format: functional, cell-based; details: dose 5-50 µM; summary of the method: as §3
# [18] = target: T1, D(4) dopamine receptor (Homo sapiens); experiment: Partial agonist activity at D4R (unknown origin) expressed in human HEK293T cells assessed as G0 protein activation measured after 2.5 mins by BRET assay relative to control; format: functional, cell-based; details: filed as partial agonist; summary of the method: as §2
# D(4) dopamine receptor [19] = target: T2, D(4) dopamine receptor; experiment: Partial agonist activity at D4R (unknown origin) expressed in human HEK293T cells assessed as Gi protein activation measured after 2.5 mins by BRET assay; format: functional, cell-based; summary of the method: as §2
# D(4) dopamine receptor [20] = target: T2, D(4) dopamine receptor; experiment: Partial agonist activity at D4R (unknown origin) expressed in human HEK293T cells assessed as G0 protein activation measured after 2.5 mins by BRET assay; format: functional, cell-based; summary of the method: as §2
# [21] = target: T1, D(4) dopamine receptor (Homo sapiens); experiment: Partial agonist activity at D4R (unknown origin) expressed in human HEK293T cells assessed as Gi protein activation measured after 2.5 mins by BRET assay relative to control; format: functional, cell-based; summary of the method: as §2
# Chain of D(2) dopamine receptor (P14416 whole entry): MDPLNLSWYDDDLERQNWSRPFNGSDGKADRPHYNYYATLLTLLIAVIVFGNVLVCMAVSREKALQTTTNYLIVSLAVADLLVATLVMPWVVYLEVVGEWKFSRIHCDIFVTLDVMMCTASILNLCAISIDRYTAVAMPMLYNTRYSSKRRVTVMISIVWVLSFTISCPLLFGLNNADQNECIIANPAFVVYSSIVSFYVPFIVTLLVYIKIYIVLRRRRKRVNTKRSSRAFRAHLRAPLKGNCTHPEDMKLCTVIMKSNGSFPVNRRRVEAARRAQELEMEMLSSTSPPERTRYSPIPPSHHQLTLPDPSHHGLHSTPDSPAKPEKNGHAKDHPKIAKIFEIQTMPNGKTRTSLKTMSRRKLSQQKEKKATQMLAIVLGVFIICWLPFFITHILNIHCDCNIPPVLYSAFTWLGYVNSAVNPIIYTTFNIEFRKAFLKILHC
compound,measurement,setting,value
Cc1ccc(N2CCN(CCCN3C(=O)CCc4ccccc43)CC2)cc1,Ki,D(2) dopamine receptor,5.13 µM
same,Emax,[1],-30.2%
same,Ratio Ki,[2],1740
same,Ki,D(3) dopamine receptor,1.7 µM
same,Emax,[3],0%
same,EC50,D(4) dopamine receptor [4],0.0162 µM
same,IC50,D(4) dopamine receptor [5],1.23 µM
same,Ki,D(4) dopamine receptor [6],0.000977 µM
same,IC50,D(4) dopamine receptor [7],0.11 µM
same,Emax,[8],0%
same,IC50,D(4) dopamine receptor [9],0.331 µM
same,Ratio Ki,[10],5250
O=C1CCc2ccccc2N1CCCN1CCN(c2ccc(Cl)cc2)CC1,Ki,D(2) dopamine receptor,5.5 µM
same,Emax,[1],-43.4%
same,Ratio Ki,[2],3720
same,Ki,D(3) dopamine receptor,2.45 µM
same,Emax,[3],0%
same,Activity,T98G [11],Active
same,EC50,D(4) dopamine receptor [4],0.0513 µM
same,IC50,D(4) dopamine receptor [5],10.5 µM
same,Ki,D(4) dopamine receptor [6],0.000661 µM
same,Ki,D(4) dopamine receptor [12],0.00148 µM
same,IC50,D(4) dopamine receptor [7],0.251 µM
same,Emax,[8],0%
same,Activity,U-251 [13],Active
same,Activity,GSC#83 [14],Active
same,Activity,U-251 [15],Active
same,IC50,D(4) dopamine receptor [9],0.38 µM
same,Activity,T98G [16],Active
same,Activity,GSC#83 [17],Active
same,Ratio Ki,[10],8320
O=C1CCc2ccccc2N1CCCN1CCN(c2ccccn2)CC1,Ki,D(2) dopamine receptor,2.75 µM
same,Emax,[1],0%
same,Ratio Ki,[2],1150
same,Ki,D(3) dopamine receptor,2.57 µM
same,Activity,T98G [11],Active
same,Emax,[18],46.2%
same,IC50,D(4) dopamine receptor [5],0.0676 µM
same,Ki,D(4) dopamine receptor [6],0.00224 µM
same,Activity,U-251 [13],Active
same,Activity,GSC#83 [14],Active
same,Activity,U-251 [15],Active
same,EC50,D(4) dopamine receptor [19],0.0123 µM
same,Activity,T98G [16],Active
same,Activity,GSC#83 [17],Active
same,EC50,D(4) dopamine receptor [20],0.00851 µM
same,Ratio Ki,[10],1230
same,Emax,[21],26.6%
